Measured values reported in ChEMBL document CHEMBL1629656, “Oritavancin kills stationary-phase and biofilm Staphylococcus aureus cells in vitro” (Antimicrob Agents Chemother, 2009).
In brackets after ≈: the same amount, converted by molar mass. Activity calls are given as the source filed them. The calls are words filed in the database; no cut-off is given here.

Tests used:
[1] = test system: Staphylococcus aureus; experiment: Antimicrobial activity against exponential-phase methicillin-sensitive Staphylococcus aureus ATCC 29213 grown on nutrient-depleted CAMHB medium assessed as membrane depolarization after 30 mins using DiSC3(5) dye based fluorescence spectrophotometry; type: functional, organism-based
[2] = test system: Staphylococcus aureus; experiment: Antimicrobial activity against stationary-phase methicillin-sensitive Staphylococcus aureus ATCC 29213 grown on nutrient-depleted CAMHB medium assessed as membrane depolarization after 30 mins using DiSC3(5) dye based fluorescence spectrophotometry; type: functional, organism-based
[3] = test system: Staphylococcus aureus; experiment: Bactericidal activity against methicillin-sensitive Staphylococcus aureus assessed as log reduction in bacterial load within 15 to 120 mins; type: functional
[4] = test system: Staphylococcus aureus; experiment: Bactericidal activity against stationary-phase methicillin-sensitive Staphylococcus aureus ATCC 29213 grown on nutrient-depleted CAMHB medium assessed as log reduction in bacterial count at 0.5 ug/ml after 24 hrs by time kill analysis; type: functional
[5] = test system: Staphylococcus aureus; experiment: Bactericidal activity against exponential-phase methicillin-sensitive Staphylococcus aureus ATCC 29213 grown on nutrient-depleted CAMHB medium at 0.5 ug/ml after 24 hrs by time kill analysis; type: functional, organism-based
[6] = test system: Staphylococcus aureus; experiment: Bactericidal activity against exponential-phase methicillin-sensitive Staphylococcus aureus ATCC 29213 grown on nutrient-depleted CAMHB medium at 16 ug/ml after 24 hrs by time kill analysis; type: functional, organism-based
[7] = test system: Staphylococcus aureus; experiment: Bactericidal activity against exponential-phase methicillin-sensitive Staphylococcus aureus ATCC 29213 grown on nutrient-depleted CAMHB medium at 4 ug/ml after 24 hrs by time kill analysis; type: functional, organism-based
[8] = test system: Staphylococcus aureus; experiment: Bactericidal activity against stationary-phase methicillin-resistant Staphylococcus aureus ATCC 33591 grown on nutrient-depleted CAMHB medium after 24 hrs by time kill analysis; type: functional, organism-based
How it was run: (§1)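 Overnight stationary-phase cultures inoculated at ~10^7 CFU/ml into strain-matched spent CAMHB (pH 7.0, filter-sterilized). Oritavancin was kept at 0.002% polysorbate 80; daptomycin wells had 50 μg/ml CaCl2. Incubation at 37°C, 225 rpm. Samples were charcoal-quenched (25 mg/ml) before plating; points are means of duplicates. Bactericidal means ≥3-log drop at 24 h versus inoculum. ≥3 repeats.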

[9] = test system: Staphylococcus aureus; experiment: Bactericidal activity against stationary-phase methicillin-resistant Staphylococcus aureus ATCC 33591 grown on nutrient-depleted CAMHB medium assessed as reduction in bacterial count at 0.5 ug/ml after 24 hrs by time kill analysis; type: functional; how it was run: as §1
[10] = test system: Staphylococcus aureus; experiment: Antimicrobial activity against stationary-phase methicillin-sensitive Staphylococcus aureus ATCC 29213 grown on nutrient-depleted CAMHB medium assessed as membrane permeability after 30 mins by propidium iodide staining-based fluorescence spectrophotometry; type: functional, organism-based
[11] = test system: Staphylococcus aureus; experiment: Antimicrobial activity against exponential-phase methicillin-sensitive Staphylococcus aureus ATCC 29213 grown on nutrient-depleted CAMHB medium assessed as membrane permeability after 30 mins by propidium iodide staining-based fluorescence spectrophotometry; type: functional, organism-based
[12] = test system: Staphylococcus aureus; experiment: Bactericidal activity against exponential-phase methicillin-sensitive Staphylococcus aureus ATCC 29213 assessed as log reduction in bacterial count at 16 ug/ml within 15 mins by time kill analysis; type: functional
How it was run: (§2)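 Short (2-h) time-kill of ATCC 29213 at OD600 0.005 (~10^6 CFU/ml) in 10 mM HEPES-Cl pH 7.5 with 50 μg/ml CaCl2. Exponential cells had 5 mM glucose and stationary cells none. Oritavancin was tested without polysorbate 80; viable counts were taken by serial dilution plating. Three repeats; one shown.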

[13] = test system: Staphylococcus aureus; experiment: Bactericidal activity against exponential-phase methicillin-sensitive Staphylococcus aureus ATCC 29213 assessed as log reduction in bacterial count at 4 ug/ml within 2 hrs by time kill analysis; type: functional
[14] = test system: Staphylococcus aureus; experiment: Bactericidal activity against stationary-phase methicillin-sensitive Staphylococcus aureus ATCC 29213 assessed as log reduction in bacterial count at 4 ug/ml within 2 hrs by time kill analysis; type: functional
[15] = test system: Staphylococcus aureus; experiment: Bactericidal activity against stationary-phase methicillin-sensitive Staphylococcus aureus ATCC 29213 assessed as log reduction in bacterial count at 16 ug/ml within 2 hrs by time kill analysis; type: functional; how it was run: as §2
[16] = test system: Staphylococcus aureus; experiment: Inhibition of cell division in stationary-phase methicillin-resistant Staphylococcus aureus ATCC 43300 assessed as absence of appearance of septal midline at 1 ug/ml by transmission electron microscopy; type: functional, organism-based
How it was run: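 Stationary-phase MRSA ATCC 43300 (5 × 10^7 CFU/ml) exposed for 3 h in nutrient-depleted CAMHB. Cells were fixed in 2.5% glutaraldehyde, post-fixed in 2% osmium tetroxide and en bloc stained with uranyl acetate. Samples were ethanol-dehydrated, embedded in LR White, thin-sectioned, and stained with uranyl acetate/lead citrate. Septa were viewed by TEM at 100 kV.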

[17] = test system: Staphylococcus aureus; experiment: Antimicrobial activity against methicillin-sensitive Staphylococcus aureus ATCC 29213 planktonic cells by broth microdilution method; type: functional
How it was run: (§3)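 Planktonic MIC read in the MBEC system against cells shed from 24-h peg biofilms (grown in tryptic soy broth, 37°C, 150 rpm), after 24-h exposure to serially diluted drug in CAMHB without polysorbate 80. Ranges come from ≥3 independent experiments.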

[18] = test system: Staphylococcus aureus; experiment: Antimicrobial activity against methicillin-resistant Staphylococcus aureus ATCC 33591 planktonic cells by broth microdilution method; type: functional; how it was run: as §3
[19] = test system: Staphylococcus aureus; experiment: Antimicrobial activity against vancomycin-resistant Staphylococcus aureus isolate VRS5 planktonic cells by broth microdilution method; type: functional; how it was run: as §3
[20] = test system: Staphylococcus aureus; experiment: Antimicrobial activity against methicillin-sensitive Staphylococcus aureus ATCC 29213 assessed as inhibition of bacterial biofilm formation after 1 hr by serial dilution method; type: functional
[21] = test system: Staphylococcus aureus; experiment: Antimicrobial activity against methicillin-sensitive Staphylococcus aureus ATCC 29213 assessed as inhibition of biofilm formation after 24 hrs by serial dilution method; type: functional
How it was run: (§4)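 24-h biofilms grown on MBEC peg lids from 10^7 CFU/ml inocula in tryptic soy broth at 37°C, 150 rpm. After a saline wash, pegs were exposed for 24 h to serially diluted drug in CAMHB with no polysorbate 80. Pegs were washed, sonicated 5 min into CAMHB recovery plates and incubated 24 h; MBEC is the lowest sterilizing concentration. Ranges come from ≥3 independent experiments.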

[22] = test system: Staphylococcus aureus; experiment: Antimicrobial activity against methicillin-resistant Staphylococcus aureus ATCC 33591 assessed as inhibition of biofilm formation after 24 hrs by serial dilution method; type: functional; how it was run: as §4
[23] = test system: Staphylococcus aureus; experiment: Bactericidal activity against stationary-phase vancomycin-resistant Staphylococcus aureus isolate VRS5 after 24 hrs by time kill analysis; type: functional, organism-based; how it was run: as §1
[24] = test system: Homo sapiens; experiment: fCmin in human at 200 […]; type: ADME, organism-based; conditions: in vivo
[25] = test system: Staphylococcus aureus; experiment: Antimicrobial activity against 4.6 X 10^6 CFU/peg methicillin-susceptible Staphylococcus aureus ATCC 29213 planktonic cells by broth microdilution method
[26] = test system: Staphylococcus aureus; experiment: Antimicrobial activity against 4.6 X 10^6 CFU/peg methicillin-susceptible Staphylococcus aureus ATCC 29213 assessed as inhibition of biofilm formation after 24 hrs by serial dilution method
[27] = test system: Staphylococcus aureus; experiment: Bactericidal activity against stationary-phase vancomycin-resistant Staphylococcus aureus isolate VRS5 grown on nutrient-depleted CAMHB medium assessed as log reduction in bacterial count at 4 ug/ml after 24 hrs by time kill analysis

`CN[C@H](CC(C)C)C(=O)N[C@H]1C(=O)N[C@@H](CC(N)=O)C(=O)N[C@H]2C(=O)N[C@H]3C(=O)N[C@H](C(=O)N[C@H](C(=O)O)c4cc(O)cc(O)c4-c4cc3ccc4O)[C@H](O[C@H]3C[C@](C)(N)[C@@H](O)[C@H](C)O3)c3ccc(c(Cl)c3)Oc3cc2cc(c3O[C@@H]2O[C@H](CO)[C@@H](O)[C@H](O)[C@H]2O[C@H]2C[C@](C)(NCc3ccc(-c4ccc(Cl)cc4)cc3)[C@@H](O)[C@H](C)O2)Oc2ccc(cc2Cl)[C@H]1O` [ORITAVANCIN] was tested, and the Activity [1] was “Dose-dependent effect”, the Activity [2] was “Dose-dependent effect” and the FC [3] was “>=3”. For the same compound, the FC [4] was 2.9, the Activity [5] was “Active” and the Activity [6] was “Active”. For the same compound, the Activity [7] was “Active”, the Activity [8] was “Dose-dependent effect” and the “fold change (FC)” value [9] was 0.4. For the same compound, the Activity [10] was “Dose-dependent effect”, the Activity [11] was “Dose-dependent effect” and the FC [12] was 3.2. The FC [13] was 2.9, the FC [14] was 0.9 and the FC [15] was 1.5. For the same compound, the inhibition [16] was “Active”, the MIC [17] was 2 µg/mL (≈ 1.12 µM) and the MIC [18] was 0.5 µg/mL (≈ 0.279 µM). The MIC [19] was 2 µg/mL (≈ 1.12 µM), the MBEC [20] was 4 µg/mL and the MBEC [21] was 2 µg/mL. For the same compound, the MBEC [22] was 0.5 µg/mL, the Activity [23] was “Dose-dependent effect” and the fCmin [24] was 0.5 µg/mL. It also gave an MIC [25] of 4 µg/mL (≈ 2.23 µM), an MBEC [26] of 8 µg/mL and an FC [27] of 2.2.
